Published values of several laboratories.
Protocols differ between the studies behind these lines.
Target: Activin receptor type-1-like (ACVRL1, Homo sapiens, UniProt P37023)

| SMILES | read-out | mode | method | concentration | endpoint | value |
| --- | --- | --- | --- | --- | --- | --- |
| Cc1nccc(COC(=O)N2C[C@@H]3[C@@H](CNC(=O)c4ccc5[nH]nnc5c4)[C@@H]3C2)n1 | binding | – | competition with immobilised ligand | 1 µM | remaining binding | 100% |
| Cc1cc(NC(=O)c2cccc3cc(-c4cccc5[nH]nc(N)c45)ccc23)ccc1F | enzyme activity | inhibitor | – | 0.1 µM | activity vs control | 143% |
| CCCCN(CCCC)C(=O)CN1C[C@H](c2cc(OC)c3c(c2)OCO3)[C@@H](C(=O)O)[C@@H]1CC(C)(C)CCC | cell-free assay | – | competition with immobilised ligand | 1 µM | remaining binding | 100% |
| CCN(CC)CCNC(=O)c1c(C)[nH]c(/C=C2\C(=O)Nc3ccc(F)cc32)c1C | cell-free assay | – | – | 0.5 µM | remaining signal | 112% |
| Cc1cnc(NC2CCOCC2)nc1-n1cnc(C(=O)NC(CN)c2cc(F)cc(Cl)c2)c1 (stereo not drawn) | enzyme activity | inhibitor | radiometric | 1 µM | remaining activity | 100% |
| O=C1Nc2ccc(Cl)cc2C1=Cc1cc(Cl)c(O)c(Cl)c1 | cell-free assay | – | – | 0.5 µM | remaining signal | 96.4% |
| CCC(=O)N[C@@H]1CC[C@H](C(=O)N(C)c2ccc(-c3nc4ccccc4o3)cc2)C1 | cell-free assay | – | competition with immobilised ligand | 1 µM | remaining binding | 100% |
| CN1CC(Oc2cnc(C#N)cc2-c2ccn3nc(NC(=O)C4CC4)cc3c2)C1 | enzyme activity | inhibitor | – | 1 µM | inhibition | 4% |
| O=C(Nc1cnn(-c2csc(C(=O)NC3COC3)c2)c1)Nc1c(F)cccc1Cl | enzyme activity | inhibitor | – | 5 µM | remaining activity | 120% |
| CC(C)(C)c1nc(-c2cccc(NS(=O)(=O)c3c(F)cccc3F)c2F)c(-c2ccnc(N)n2)s1 | enzyme activity | inhibitor | radiometric | 1 µM | remaining activity | 75% |
| O=C(O)[C@@H]1[C@@H](Cn2nnc3ccccc3c2=O)CC[C@H]1C(=O)c1ccc(OCCC2CCOCC2)cc1 | binding | – | competition with immobilised ligand | 1 µM | remaining binding | 97% |
| N#CCCc1ccc2c(c1)-c1[nH]c3ccc([N+](=O)[O-])cc3c1CC(=O)N2 | cell-free assay | – | – | 0.5 µM | remaining signal | 53.6% |
| COc1cc(Cl)c(C(=O)N[C@@H](CN[C@H]2CC[C@@H](N)CC2)Cc2ccc(C#N)cc2)cc1-c1ccc(CN[C@H](C)c2ccc(C)cc2)o1 | enzyme activity | inhibitor | – | 1 µM | remaining activity | 123% |
| CO[C@@H](C)c1c(Nc2ccc([C@H](N(C)C(=O)C3CCS(=O)(=O)CC3)C(F)(F)F)cc2)cnc2cc(Cl)nn12 | cell-free assay | – | competition with immobilised ligand | 1 µM | remaining binding | 100% |
| O=C1NC(=O)c2cc(Nc3ccc(F)cc3)c(Nc3ccc(F)cc3)cc21 | cell-free assay | – | – | 0.5 µM | remaining signal | 95.9% |
